The nature of assay [1]: Antibacterial activity against Salmonella enterica serovar Hadar VA5649 by both microdilution assay. The class given is functional, Salmonella enterica subsp. enterica serovar Hadar. In a few lines:
(§1)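 Tigecycline MIC by broth microdilution using a commercial tigecycline panel with freshly prepared Mueller-Hinton II broth less than 12 h old. Susceptible, intermediate or resistant category assigned by EUCAST clinical breakpoints.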

The nature of assay [2]: Antibacterial activity against Salmonella enterica serovar Hadar VA5649 expressing ACYC177 plasmid by both microdilution assay. The class given is functional, Salmonella enterica subsp. enterica serovar Hadar. In a few lines:
as §1
On the technique in general: Broth dilution looks for growth in wells or tubes with falling amounts of substance.

Assay [3] is described as follows: Antibacterial activity against Salmonella enterica serovar Hadar VA5649 harboring wild type ramR-2313 gene by both microdilution assay. Type of assay: functional, Salmonella enterica subsp. enterica serovar Hadar. In a few lines: as §1
Assay [4] relates to Escherichia coli. In words: Antibacterial activity against Escherichia coli DH10B expressing Tn1721-tet(A) carrying plasmid SK2 by broth microdilution assay. The class given is functional. Conditions: K-12 DH10B. In outline:
as §1

The subject of assay [5] is Salmonella enterica. Briefly: Antibacterial activity against wild type Salmonella enterica TY2313 by broth microdilution assay. Type of assay: functional. In outline:
(§2)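 MIC by broth microdilution on a commercial ready-made drug panel, using freshly prepared Mueller-Hinton II broth (under 12 h old). MIC categories interpreted against EUCAST clinical breakpoints (susceptible, intermediate or resistant).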

Assay [6] is described as follows: Antibacterial activity against Salmonella enterica serovar Hadar VA5649 harboring ramR-5649 mutant gene by both microdilution assay. Type of assay: functional, Salmonella enterica subsp. enterica serovar Hadar. In outline: as §1
Assay [7] deals with Escherichia coli. Briefly: Antibacterial activity against Escherichia coli DH10B expressing SK2 plasmid by broth microdilution assay. The class given is functional. The conditions noted are these: K-12 DH10B. In a few lines: as §2
The test system of assay [8] is Escherichia coli. Briefly: Antibacterial activity against Escherichia coli DH10B harboring Tn1721-tet(A) carrying plasmid by broth microdilution assay. Type of assay: functional. Conditions: K-12 DH10B. In a few lines:
as §1

Assay [9] deals with Escherichia coli. Briefly: Antibacterial activity against Escherichia coli DH10B by broth microdilution assay. Type of assay: functional. Conditions: K-12 DH10B. In a few lines: as §2
Assay [10] is described as follows: Antibacterial activity against Salmonella enterica serovar Hadar VA5649 harboring ramR-5649 mutant gene by Etest method. Type of assay: functional, Salmonella enterica subsp. enterica serovar Hadar.
Assay [11] can be described thus: Antibacterial activity against Salmonella enterica serovar Hadar VA5649 harboring wild type ramR-2313 gene by Etest method. Type of assay: functional, Salmonella enterica subsp. enterica serovar Hadar.
A short description of assay [12]: Antibacterial activity against Salmonella enterica serovar Hadar VA5649 expressing ACYC177 plasmid by Etest method. The class given is functional, Salmonella enterica subsp. enterica serovar Hadar.
Assay [13] concerns Salmonella enterica. Briefly: Antibacterial activity against wild type Salmonella enterica TY2313 by Etest method. Type of assay: functional.
Assay [14] is described as follows: Antibacterial activity against Salmonella enterica serovar Hadar VA5649 by Etest method. The class given is functional, Salmonella enterica subsp. enterica serovar Hadar.
In assay [15] the test system is Escherichia coli. In words: Antibacterial activity against Escherichia coli DH10B harboring Tn1721-tet(A) carrying plasmid by Etest method. The class given is functional. Conditions: K-12 DH10B.
Assay [16] relates to Escherichia coli. Briefly: Antibacterial activity against Escherichia coli DH10B expressing SK2 plasmid by Etest method. The conditions noted are these: K-12 DH10B. The class given is functional.
Assay [17] has as its system Escherichia coli. In words: Antibacterial activity against Escherichia coli DH10B expressing Tn1721-tet(A) carrying plasmid SK2 by Etest method. Type of assay: functional. The conditions noted are these: K-12 DH10B.
For assay [18], the system named is Escherichia coli. Briefly: Antibacterial activity against Escherichia coli DH10B by Etest method. The conditions noted are these: K-12 DH10B. The class given is functional.

≈ marks a conversion by molar mass, not a printed value.

As to `CN(C)c1cc(NC(=O)CNC(C)(C)C)c(O)c2c1C[C@H]1C[C@H]3[C@H](N(C)C)C(O)=C(C(N)=O)C(=O)[C@@]3(O)C(O)=C1C2=O` [TIGECYCLINE], the minimum inhibitory concentration (MIC) (commonly the smallest concentration in the dilution series that meets the test's criterion for growth inhibition) in [1] is 16 µg/mL (≈ 27.3 µM); in [2] it was 16 µg/mL (≈ 27.3 µM); in assay [3] it was 2 µg/mL (≈ 3.41 µM); in the assay on Escherichia coli [4], 0.25 µg/mL (≈ 0.427 µM); with Salmonella enterica [5] it was 0.25 µg/mL (≈ 0.427 µM); in [6], 16 µg/mL (≈ 27.3 µM). Moreover, the MIC in the assay on Escherichia coli [7] worked out at 0.065 µg/mL (≈ 0.111 µM); in the assay on Escherichia coli [8], 0.25 µg/mL (≈ 0.427 µM); in the assay on Escherichia coli [9], 0.065 µg/mL (≈ 0.111 µM).

Take `O=C(N[C@H](CO)[C@H](O)c1ccc([N+](=O)[O-])cc1)C(Cl)Cl` [CHLORAMPHENICOL]: the MIC amounted to 8 µg/mL (≈ 24.8 µM) in assay [10]; 2 µg/mL (≈ 6.19 µM) in [11]; 8 µg/mL (≈ 24.8 µM) in [12]; 2 µg/mL (≈ 6.19 µM) in the assay on Salmonella enterica [13]; 8 µg/mL (≈ 24.8 µM) in assay [14].

Take `O=C(O)c1cn(C2CC2)c2cc(N3CCNCC3)c(F)cc2c1=O` [CIPROFLOXACIN]: the MIC in assay [10] was found to be 1 µg/mL (≈ 3.02 µM); in assay [11], 0.25 µg/mL (≈ 0.754 µM); in [12] it was 1 µg/mL (≈ 3.02 µM); in [14] it was 1 µg/mL (≈ 3.02 µM).

In the case of `CN(C)c1ccc(O)c2c1C[C@H]1C[C@H]3[C@H](N(C)C)C(O)=C(C(N)=O)C(=O)[C@@]3(O)C(O)=C1C2=O` [MINOCYCLINE], the MIC came out at 8 µg/mL (≈ 17.5 µM) with Escherichia coli [15]; 0.75 µg/mL (≈ 1.64 µM) against Escherichia coli [16]; 32 µg/mL (≈ 69.9 µM) in assay [14]; 8 µg/mL (≈ 17.5 µM) against Escherichia coli [17]; 0.75 µg/mL (≈ 1.64 µM) against Escherichia coli [18].

Values taken from ChEMBL document CHEMBL1240379, “Combined ramR mutation and presence of a Tn1721-associated tet(A) variant in a clinical isolate of Salmonella enterica serovar Hadar resistant to tigecycline” (2010).
